Screening data from PubChem.
PAX8 inh HTS: inhibitors of PAX8 transcriptional activity in RMG-I cells | RMG-I TPO-luciferase reporter, SteadyGlo, 24 h | inhibition, % at 12.6 µM | 1.2% of 360,000 active | AID 652154;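 active means mean replicate inhibition at least 60% with every replicate also reaching 60%; inconclusive means only one of the two criteria is met; inactive means mean below 60% and not all replicates reaching 60%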;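 further: luciferase light reporting Pax8 driven TPO promoter activity; plate controls were median of neutral control wells for no effect and mitoxantrone controls for full effect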
Xi reactivation: X-chromosome reactivation activator | XiGFP mouse fibroblasts, % GFP-positive cells imaging, 3 d; cells co-treated with 5-aza-dC sensitizer; scaled so ellipticine positive control = 100% | activation, % at 7.58 µM | 0.055% of 360,000 active;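 active means mean normalized replicate activation at least 10% and every replicate at or above 10%; inconclusive means only one of the two criteria met; inactive means mean below 10% and not all replicates reach 10%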;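 further: 0% = median of on-plate neutral control wells and 100% = ellipticine 6 µM median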
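Material: XiGFP fibroblasts, SV40-immortalized; Buffer or medium: DMEM containing 5-aza-dC; Compound dosing: single point; Times: 3 days compound exposure.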
MLL AF4-AF9 inh: blocks AF4 peptide binding to human AF9 | 0.47% of 350,000 active | inhibition, % at 10 µM | AID 651704 | AlphaScreen, biotin-AF4 peptide binding to FLAG-AF9 | P42568;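 active means every replicate reaching a set inhibition limit, whatever the replicate mean, cut at about 25% in these data; inconclusive means mean inhibition reaches that limit but some replicates miss it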;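 further: 0% = plate neutral control median and 100% = total signal loss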
Target sequence (P42568 whole entry, looked up): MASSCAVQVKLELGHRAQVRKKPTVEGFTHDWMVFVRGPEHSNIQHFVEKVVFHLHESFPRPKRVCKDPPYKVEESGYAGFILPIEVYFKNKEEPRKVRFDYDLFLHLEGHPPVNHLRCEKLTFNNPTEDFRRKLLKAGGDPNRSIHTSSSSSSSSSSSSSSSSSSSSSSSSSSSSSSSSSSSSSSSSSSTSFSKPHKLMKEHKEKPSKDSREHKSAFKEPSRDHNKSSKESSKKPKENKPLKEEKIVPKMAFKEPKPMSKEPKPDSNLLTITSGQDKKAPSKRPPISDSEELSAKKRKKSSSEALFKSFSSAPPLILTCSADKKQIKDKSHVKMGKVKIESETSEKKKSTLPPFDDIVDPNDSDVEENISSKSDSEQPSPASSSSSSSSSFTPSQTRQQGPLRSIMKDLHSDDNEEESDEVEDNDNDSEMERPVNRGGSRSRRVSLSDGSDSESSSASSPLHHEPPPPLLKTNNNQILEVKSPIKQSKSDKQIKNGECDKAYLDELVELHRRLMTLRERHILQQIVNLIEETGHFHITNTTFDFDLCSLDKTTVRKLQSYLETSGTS
EWS-Fli block: inhibitors of EWS/Fli oncoprotein transcriptional activity; A673 NR0B1-luciferase reporter, viability-normalised; inhibition, % at 12.6 µM; 0.67% of 350,000 active;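 active means mean inhibition of at least 50% after viability correction, with every replicate also passing that limit; inconclusive means mean reaches 50% but only one of two replicates passes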;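 further: firefly luciferase signal divided by Alamar Blue viability fluorescence both relative to DMSO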
GSIS activator: primary screen for activators of insulin secretion dependent on glucose, INS-1E cells, GLuc reporter luminescence | 0.61% of 370,000 active | INS-1E GLuc reporter insulin secretion, 2-3 h | activation, % at 16.6 µM | AID 743287;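 active means lowest replicate activation of at least 40%, so every replicate reaches that level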;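 further: 0% = median of neutral control wells and 100% = median of IBMX positive control wells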
PGC1a acetyl inh: lowers PGC1a acetylation signal in U2OS cells; AlphaScreen anti-acetyl-lysine; with virally co-expressed GCN5 acetyltransferase; inhibition, % at 15.6 µM; 0.17% of 350,000 active;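 active means every replicate shows inhibition of at least 40%; inconclusive means mean inhibition at least 40% but some replicate below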;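 further: 0% = neutral control wells and 100% = positive control wells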
DNA binder FP: binds DNA displacing acridine orange; shares compounds with EWS-Fli block; AID 720586; salmon sperm DNA acridine orange fluorescence polarization; AC35, µM (top dose mostly 68 µM), for inactives: at the top dose activity change, negative = DNA binding; 2% of 640 active;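 active means fitted curve reaches a 35% signal fall AC35 below twice the sample's top valid tested dose, actives reach about 48 µM in these data; inactive means the rest, including activity in the rising direction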;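 further: lower polarization ratio signals compound binding to DNA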
The depositor's hits bear a star; ? = inconclusive; · = not tested or not shown; ! = not active in a repeat. Only some compounds are listed: those with a hit (about 2.1% of all), similar ones and a draw of the others.

SMILES | PAX8 inh HTS | Xi reactivation | MLL AF4-AF9 inh | EWS-Fli block | GSIS activator | PGC1a acetyl inh | DNA binder FP
CC=Cc1ccc2n(c1=O)C[C@@H]1[C@@H](CO)[C@H](C(=O)NCc3ccccc3)N(CC)[C@H]21 (mixture of isomers) | · | 0 | 0 | 0 | 6 | 2 | ·
C[C@H]1CN([C@@H](C)CO)C(=O)Cc2cc(NC(=O)C3CCCCC3)ccc2O[C@H]1CN(C)Cc1ccc2c(c1)OCO2 | · | 0 | -1 | -3 | -3 | -6 | ·
COc1ccc(C(=O)NCCNc2nc3cc(C)cc(C)c3cc2C#N)c(OC)c1 | 9 | 0 | 1 | 67* | 9 | · | -10%
CCCNC(=O)N1C[C@H](O)COC[C@@H]2O[C@@H](CC(=O)N3CCN(C)CC3)CC[C@H]21 | -14 | 0 | -3 | -1 | 2 | 5 | ·
S=C(NCCCN1CCOCC1)N1CCN(c2nc(-c3ccccc3)cs2)CC1 | 4 | 0 | 15 | 11 | 0 | · | ·
C=CCn1c(C)cc(C(=O)CN2NS(=O)(=O)c3ccccc3C2=O)c1C | -55 | 1 | 8 | 45 | -3 | · | ·
COc1ccc(NC(=O)N2CC3(C2)CN(C(=O)c2cccnc2)[C@@H](CO)c2[nH]c4cc(OC)ccc4c23)cc1 | · | 0 | -3 | -9 | 4 | 9 | ·
COc1ccccc1-c1cn(CC[C@H]2CC[C@H](NC(=O)C3CCCC3)[C@@H](CO)O2)nn1 | -1 | 0 | -1 | · | -12 | 1 | ·
O=c1[nH]c(=O)n([C@H]2C[C@H](O)[C@@H](CO)O2)cc1F | 17 | 1 | -4 | 64* | 26 | · | -5%
OCC1OC(n2ccc3c2ncn2ncnc32)C(O)C1O (centres undefined) | 72* | 0 | -2 | 71* | -7 | · | -10%
CCc1ccc(CNc2ccc3c(c2)ncn3C(C)(C)C)cc1 | -45 | 0 | 15 | -87 | 17 | · | ·
CN(Cc1cnc2nc(N)nc(N)c2n1)c1ccc(C(=O)N[C@@H](CCC(=O)O)C(=O)O)cc1 | 48 | 0 | -7 | 64* | 11 | 43*! | -3%
Cc1ccccc1-c1ccc2c(c1)O[C@H](CN(C)C(=O)c1ccccn1)[C@H](C)CN([C@H](C)CO)S2(=O)=O | 5 | -1 | 2 | 1 | 9 | -15 | ·
CC(=NNc1ccc2ccccc2n1)c1ccccc1O | 32 | 0 | 1 | 74* | 3 | · | -15%
N#Cc1cccc(-c2ccc(C3[C@@H]4CN(C(=O)Cc5ccncc5)C[C@H]3N4)cc2)c1 (some centres undefined) | -4 | 0 | 0 | 78*! | 19 | -8 | -4%
CC(C)NC(=O)N1CC2(C1)[C@H](c1ccccc1)[C@H](CO)N2C(=O)C1CCCC1 | · | 0 | -3 | · | -3 | -2 | ·
Cc1ccc(/C=N/Nc2ccnc3cc(Cl)ccc23)c(C)c1 | 11 | 1 | 3 | 76* | 4 | · | -8%
COc1ccc(-c2cn(-c3ccc(OC)cc3)c3[n+]2-c2ccccc2CC3)cc1 | 92* | 0 | -1 | 74* | -33 | · | -5%
O=C(O)c1ccc(N/N=C/c2c[nH]c3ccccc23)cc1 | 45 | 0 | 5 | 69* | 2 | 3 | -4%
CC1=NC(=O)C(N=Nc2cccc(C(=O)O)c2)N1c1ccccc1 (centres undefined) | · | · | 3 | 64* | · | -6 | 8%
O=C(COn1nnc2ccc(Cl)cc21)Nc1ccc(F)cc1 | -16 | 0 | -2 | 11 | -39 | -9 | ·
CC(/C=N/NC(=O)c1cc(-c2ccccc2)nc2ccccc12)=C\c1ccco1 | 41 | 0 | · | · | -24 | 9 | ·
CO[C@H]1CN(C)C(=O)c2cc(NC(C)=O)ccc2OC[C@H](C)N(C(=O)c2ccccc2F)C[C@@H]1C | · | 0 | -1 | -1 | -2 | -1 | ·
CCNC(=O)[C@@H]1[C@@H](CO)[C@@H]2Cn3c(ccc(C4=CCCCC4)c3=O)[C@H]1N2CC | · | 0 | · | · | 5 | · | -15%
Nc1ccc(Oc2ccccc2-c2ccccc2)cc1 | 23 | 0 | 2 | 63* | · | -10 | -4%
